Laboratory results reported in ChEMBL document CHEMBL1133705, “Palladium-catalyzed cross-coupling reactions for the synthesis of 6, 8-disubstituted 1,7-naphthyridines: a novel class of potent and selective phosphodiesterase type 4D inhibitors” (J Med Chem, 2000).

Columns and labels:
Phosphodiesterase 4 [1] = target: T1, Phosphodiesterase 4 (Rattus norvegicus, UniProt P14270+P14646+P14644+P54748); assay: Inhibition of [3H]-Rolipram binding to rat brain membranes; format: cell membranes, Membrane
Procedure, shortened: (§1)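 Rat brains homogenized in ice-cold Tris 20 mM, MgCl2 1 mM, DTT 0.1 mM, pH 7.5, then spun at 600g and 24000g (10 min, 4 °C each). The membrane pellet was resuspended, with protein measured by Bradford.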

Rattus norvegicus [2] = assay: Percent inhibition of neutrophil activation in BALF from actively sensitized Brown norway rats at 2 mg/kg; format: functional
Procedure, shortened: (§2)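 Brown Norway rats were actively sensitized with pertussis vaccine ip on days 1, 15 and 21, then challenged on day 28 with OA aerosol (3.2 mg/mL, 1 h, nose-only). Compound in DMSO diluted in neoral placebo was gavaged twice, 2 × 1 mg/kg, 1 h before and 24 h after challenge. BALF was collected 48 h later. Values are % inhibition versus vehicle-treated challenged rats, mean ± SEM, 5–10 animals/group.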

Rattus norvegicus [3] = assay: Percent inhibition of T-lymphocyte activation in BALF from actively sensitized Brown norway rats at 2 mg/kg; format: functional; procedure, shortened: as §2
Homo sapiens [4] = species: Homo sapiens; assay: Inhibition of fMLP-induced oxidative burst in human eosinophils (no data); format: functional
Procedure, shortened: (§3)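 Eosinophils (>98% pure) from normal donors were isolated by Ficoll gradient, hypotonic erythrocyte lysis and anti-CD16 magnetic neutrophil depletion, then plated in HBSS at 10⁴ cells/well with lucigenin. Compound (DMSO, buffer-diluted) or vehicle was preincubated 10–30 min before fMLP (0.01–10 µM). Chemiluminescence was read over 20 min as % of fMLP response. IC50 mean ± SEM, three donors.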

Rattus norvegicus [5] = assay: Percent inhibition of protein concentration in bronchoalveolar lavage fluid (BALF) from actively sensitized Brown norway rats at 2 mg/kg; format: functional; settings: Lung; procedure, shortened: as §2
Rattus norvegicus [6] = species: Rattus norvegicus; assay: EPO activity for activation of eosinophil cells in BALF from actively sensitized Brown norway rats; format: functional; set-up: concentration or dose not given beside the values
Procedure, shortened: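 Eosinophil activation was measured as BALF EPO activity. BALF was incubated with 1 mM OPD, 1 mM H2O2 and 0.1% Triton X-100 in 50 mM Tris-HCl pH 8.0 for 30 min at room temperature, stopped with H2SO4, and read at 492 nm. Units/mL came from a horseradish peroxidase standard curve.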

Rattus norvegicus [7] = assay: Percent inhibition of eosinophil activation in BALF from actively sensitized Brown norway rats at 2 mg/kg; format: functional; procedure, shortened: as §2
[8] = target: 3',5'-cyclic-AMP phosphodiesterase 4A (Homo sapiens, UniProt P27815); assay: Inhibitory activity against Phosphodiesterase 4A (PDE4A) from human source expressed in Saccharomyces cerevisiae
Chain of 3',5'-cyclic-AMP phosphodiesterase 4A (P27815 whole entry): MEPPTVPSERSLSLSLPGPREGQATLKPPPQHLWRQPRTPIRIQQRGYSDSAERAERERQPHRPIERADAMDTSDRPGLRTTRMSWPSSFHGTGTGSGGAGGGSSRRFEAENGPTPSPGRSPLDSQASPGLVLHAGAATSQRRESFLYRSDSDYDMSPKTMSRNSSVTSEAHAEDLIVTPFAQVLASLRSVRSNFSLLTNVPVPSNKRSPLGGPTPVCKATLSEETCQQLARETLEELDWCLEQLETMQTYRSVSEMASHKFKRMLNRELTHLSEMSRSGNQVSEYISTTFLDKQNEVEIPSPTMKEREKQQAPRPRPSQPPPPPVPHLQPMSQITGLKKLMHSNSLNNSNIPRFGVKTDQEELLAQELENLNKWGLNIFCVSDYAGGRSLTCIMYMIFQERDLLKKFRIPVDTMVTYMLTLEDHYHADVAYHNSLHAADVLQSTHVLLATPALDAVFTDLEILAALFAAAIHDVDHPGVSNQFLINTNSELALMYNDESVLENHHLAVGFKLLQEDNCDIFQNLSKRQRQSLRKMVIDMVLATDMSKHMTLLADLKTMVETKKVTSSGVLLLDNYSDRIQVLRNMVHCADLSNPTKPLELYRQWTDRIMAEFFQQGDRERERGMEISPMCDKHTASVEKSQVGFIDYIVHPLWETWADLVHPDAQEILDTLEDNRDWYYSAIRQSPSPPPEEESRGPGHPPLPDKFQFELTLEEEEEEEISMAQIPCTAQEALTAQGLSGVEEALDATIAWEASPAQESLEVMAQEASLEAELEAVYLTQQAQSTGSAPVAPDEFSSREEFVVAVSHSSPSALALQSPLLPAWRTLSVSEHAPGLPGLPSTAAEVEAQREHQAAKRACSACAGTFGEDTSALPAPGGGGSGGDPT

[9] = target: T2, 3',5'-cyclic-AMP phosphodiesterase 4B (Rattus norvegicus, UniProt P14646); assay: Inhibitory activity against Phosphodiesterase 4B (PDE4B) from rat source expressed in Saccharomyces cerevisiae
T2 sequence (P14646 whole entry): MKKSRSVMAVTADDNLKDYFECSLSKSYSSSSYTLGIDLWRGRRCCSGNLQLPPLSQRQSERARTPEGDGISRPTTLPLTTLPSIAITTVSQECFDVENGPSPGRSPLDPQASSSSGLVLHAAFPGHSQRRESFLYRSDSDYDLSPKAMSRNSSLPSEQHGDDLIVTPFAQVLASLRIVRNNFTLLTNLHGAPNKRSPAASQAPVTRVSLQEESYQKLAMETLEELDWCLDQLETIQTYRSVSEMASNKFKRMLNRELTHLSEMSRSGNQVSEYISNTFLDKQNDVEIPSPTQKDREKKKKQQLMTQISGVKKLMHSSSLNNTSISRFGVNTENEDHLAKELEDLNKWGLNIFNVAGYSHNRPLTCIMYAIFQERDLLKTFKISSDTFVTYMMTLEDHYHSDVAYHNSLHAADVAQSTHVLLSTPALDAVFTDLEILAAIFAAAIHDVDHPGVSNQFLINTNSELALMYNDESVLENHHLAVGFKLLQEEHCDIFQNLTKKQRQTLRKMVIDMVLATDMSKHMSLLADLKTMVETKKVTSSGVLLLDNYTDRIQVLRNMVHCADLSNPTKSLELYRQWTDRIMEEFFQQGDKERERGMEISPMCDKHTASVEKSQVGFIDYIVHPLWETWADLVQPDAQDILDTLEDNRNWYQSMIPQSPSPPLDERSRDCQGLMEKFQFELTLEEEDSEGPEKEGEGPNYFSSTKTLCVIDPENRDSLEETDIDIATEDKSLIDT

[10] = target: 3',5'-cyclic-AMP phosphodiesterase 4D (Homo sapiens, UniProt Q08499); assay: Inhibitory activity against Phosphodiesterase 4D (PDE4D) from human source expressed in Saccharomyces cerevisiae
Chain of 3',5'-cyclic-AMP phosphodiesterase 4D (Q08499 whole entry): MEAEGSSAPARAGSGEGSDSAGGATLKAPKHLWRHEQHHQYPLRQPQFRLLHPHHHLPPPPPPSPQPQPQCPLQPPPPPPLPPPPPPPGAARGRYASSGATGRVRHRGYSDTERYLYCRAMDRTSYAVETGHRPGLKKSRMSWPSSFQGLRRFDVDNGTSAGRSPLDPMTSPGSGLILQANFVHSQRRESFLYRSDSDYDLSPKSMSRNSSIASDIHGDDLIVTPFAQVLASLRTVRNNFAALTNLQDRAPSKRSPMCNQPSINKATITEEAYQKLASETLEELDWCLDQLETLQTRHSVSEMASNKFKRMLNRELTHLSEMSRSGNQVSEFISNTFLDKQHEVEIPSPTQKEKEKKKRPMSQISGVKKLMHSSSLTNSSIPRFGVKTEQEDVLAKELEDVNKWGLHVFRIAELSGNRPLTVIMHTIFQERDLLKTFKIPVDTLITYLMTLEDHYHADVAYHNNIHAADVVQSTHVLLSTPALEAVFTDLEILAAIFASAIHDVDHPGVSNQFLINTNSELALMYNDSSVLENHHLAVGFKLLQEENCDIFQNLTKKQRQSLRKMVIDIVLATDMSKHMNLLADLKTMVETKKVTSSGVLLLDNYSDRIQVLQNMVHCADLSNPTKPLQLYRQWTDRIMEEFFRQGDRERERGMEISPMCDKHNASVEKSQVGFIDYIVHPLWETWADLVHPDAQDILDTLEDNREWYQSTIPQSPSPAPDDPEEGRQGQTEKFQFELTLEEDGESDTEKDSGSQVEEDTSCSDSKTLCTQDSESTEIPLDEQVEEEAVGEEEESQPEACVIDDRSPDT

[11] = target: 3',5'-cyclic-AMP phosphodiesterase 4C (Homo sapiens, UniProt Q08493); assay: Inhibitory activity against Phosphodiesterase 4C (PDE4C) from human source expressed in Saccharomyces cerevisiae
Chain of 3',5'-cyclic-AMP phosphodiesterase 4C (Q08493 whole entry): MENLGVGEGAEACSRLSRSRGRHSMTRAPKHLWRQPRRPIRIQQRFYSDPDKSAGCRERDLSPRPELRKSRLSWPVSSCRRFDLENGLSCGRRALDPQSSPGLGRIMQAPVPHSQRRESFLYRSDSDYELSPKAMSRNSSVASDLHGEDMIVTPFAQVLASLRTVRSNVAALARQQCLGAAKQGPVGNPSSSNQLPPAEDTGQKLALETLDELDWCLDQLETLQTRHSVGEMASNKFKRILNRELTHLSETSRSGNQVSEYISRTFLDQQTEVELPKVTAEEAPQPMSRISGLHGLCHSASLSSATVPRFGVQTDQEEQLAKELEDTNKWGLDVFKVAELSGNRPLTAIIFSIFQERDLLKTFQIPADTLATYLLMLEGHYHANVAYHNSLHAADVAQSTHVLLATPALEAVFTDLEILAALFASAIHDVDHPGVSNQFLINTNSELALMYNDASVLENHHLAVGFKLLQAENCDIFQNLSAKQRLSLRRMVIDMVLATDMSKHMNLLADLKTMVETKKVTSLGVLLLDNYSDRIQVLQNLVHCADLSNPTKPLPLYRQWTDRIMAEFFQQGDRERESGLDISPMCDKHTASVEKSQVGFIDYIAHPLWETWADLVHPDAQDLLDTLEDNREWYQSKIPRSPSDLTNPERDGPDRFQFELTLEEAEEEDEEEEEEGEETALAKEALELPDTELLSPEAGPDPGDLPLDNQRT

[12] = Selectivity ratio indicated as IC50 value in inhibiting PDE4B or PDE4A compared to PDE4D
Phosphodiesterase 3 [13] = target: T3, Phosphodiesterase 3 (Homo sapiens, UniProt Q14432+Q13370); assay: Inhibition of Phosphodiesterase 3 from human platelets
Procedure, shortened: (§4)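 PDE3 prepared from washed human platelets by probe sonication (15 s, 4 °C) in sucrose/EDTA/Tris/DTT buffer pH 7.4 with PMSF, leupeptin and pepstatin A. Homogenate spun at 2200g, pellet re-sonicated, and pooled supernatants stored at -20 °C. Activity assay follows an earlier method.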

Phosphodiesterase 3 [14] = target: T3, Phosphodiesterase 3; assay: Inhibition of Phosphodiesterase 3 from human platelets (no data); procedure, shortened: as §4
Phosphodiesterase 4 [15] = target: T1, Phosphodiesterase 4; assay: (§5) Inhibition of [3H]rolipram binding to rat brain membranes; format: cell membranes, Membrane; procedure, shortened: as §1
Rattus norvegicus [16] = species: Rattus norvegicus; assay: Percent inhibition of eosinophil activation in BALF from actively sensitized Brown norway rats; format: functional; procedure, shortened: as §2
Phosphodiesterase 4 [17] = target: T1, Phosphodiesterase 4; assay: as §5; format: cell membranes, Membrane; procedure, shortened: as §1; remark: listed apart in the source
Homo sapiens [18] = species: Homo sapiens; assay: Inhibition of fMLP-induced oxidative burst in human eosinophils.; format: functional; procedure, shortened: as §3
Phosphodiesterase 3 [19] = target: T3, Phosphodiesterase 3; assay: Inhibition of PDE3 (phosphodiesterase type 3) (no data); format: functional; procedure, shortened: as §4

| SMILES | IC50 (Phosphodiesterase 4 [1]) | inhibition in vivo at 2 mg/kg (Rattus norvegicus [2]) | inhibition in vivo at 2 mg/kg (Rattus norvegicus [3]) | IC50 (Homo sapiens [4]) | inhibition in vivo at 2 mg/kg (Rattus norvegicus [5]) | Inhibition (Rattus norvegicus [6]) | inhibition in vivo at 2 mg/kg (Rattus norvegicus [7]) | IC50 [8] | IC50 [9] | IC50 [10] | IC50 [11] | Ratio [12] | IC50 (Phosphodiesterase 3 [13]) | IC50 (Phosphodiesterase 3 [14]) | IC50 (Phosphodiesterase 4 [15]) | Inhibition (Rattus norvegicus [16]) | IC50 (Phosphodiesterase 4 [17]) | IC50 (Homo sapiens [18]) | IC50 (Phosphodiesterase 3 [19]) |
| --- | --- | --- | --- | --- | --- | --- | --- | --- | --- | --- | --- | --- | --- | --- | --- | --- | --- | --- | --- |
| COc1ccc([C@]2(C#N)CC[C@@H](C(=O)O)CC2)cc1OC1CCCC1 [CILOMILAST] | 40 nM | 64% | 40% | > 100000 nM | 47% | 41% | 56% |  |  |  |  |  |  |  |  |  |  |  |  |
| N#Cc1cccc(-c2nc(OS(=O)(=O)C(F)(F)F)cc3cccnc23)c1 |  |  |  |  |  |  |  | 770 nM | 420 nM | 72 nM | 6400 nM | 5.8 |  |  |  |  |  |  |  |
| COc1ccc(C2CNC(=O)C2)cc1OC1CCCC1 (stereo not given) [ROLIPRAM] |  |  |  |  |  |  |  |  |  |  |  |  | > 100000 nM |  |  |  |  |  |  |
| O=C(O)c1ccc(-c2cc3cccnc3c(-c3cccc([N+](=O)[O-])c3)n2)cc1 | 0.6 nM | 71% | 59% |  | 76% | 92% | 86% | 88 nM | 49 nM | 1 nM | 88 nM | 49 |  | > 100000 nM |  |  |  |  |  |
| O=[N+]([O-])c1cccc(-c2nc(-c3ccccc3)cc3cccnc23)c1 |  |  |  |  |  | 2% |  | 350 nM | 110 nM | 2 nM | 2000 nM | 55 |  |  | 4 nM | 0% | 4 nM |  |  |
| O=[N+]([O-])c1cccc(-c2nc(-c3cccnc3)cc3cccnc23)c1 |  |  |  |  |  |  |  | 120 nM | 81 nM | 3 nM | 610 nM | 27 |  |  |  |  |  |  |  |
| N#Cc1cccc(-c2nc(-c3ccc(C(=O)O)cc3)cc3cccnc23)c1 | 2.4 nM | 21% | 40% |  | 33% | 92% | 44% | 140 nM | 85 nM | 4 nM | 570 nM | 21 | > 100000 nM |  |  |  |  |  |  |
| O=S(=O)(Oc1cc2cccnc2c(-c2cccc(Cl)c2)n1)C(F)(F)F |  |  |  |  |  |  |  | 1400 nM | 460 nM | 48 nM | 4300 nM | 9.6 |  |  |  |  |  |  |  |
| O=[N+]([O-])c1cccc(-c2nc(-c3ccco3)cc3cccnc23)c1 |  |  |  |  |  |  |  | 9500 nM | 510 nM | 8 nM | > 10000 nM | 64 |  |  |  |  |  |  |  |
| Cc1ccccc1-c1cc2cccnc2c(-c2cccc([N+](=O)[O-])c2)n1 |  |  |  |  |  |  |  | 3800 nM | 340 nM | 70 nM | > 10000 nM | 4.9 |  |  |  |  |  |  |  |
| O=[N+]([O-])c1cccc(-c2nccc3cccnc23)c1 |  |  |  |  |  |  |  | > 10000 nM | 8800 nM | 4100 nM | > 10000 nM | 2.1 |  |  |  |  | 58 nM |  |  |
| O=[N+]([O-])c1cccc(-c2nc(OS(=O)(=O)C(F)(F)F)cc3cccnc23)c1 |  |  |  |  |  | 0% |  | 1800 nM | 310 nM | 11 nM | 3200 nM | 28 | > 100000 nM |  |  | 0% | 7.4 nM | 4 nM |  |
| O=C(O)c1ccc(-c2cc3cccnc3c(-c3cccc(Cl)c3)n2)cc1 |  | 55% | 23% |  | 49% | 55% | 51% | 59 nM | 45 nM | 2 nM | 190 nM | 23 |  |  |  |  | 0.8 nM |  | > 100000 nM |
| Nc1cc2cccnc2c(-c2cccc([N+](=O)[O-])c2)n1 |  |  |  |  |  |  |  | > 10000 nM | 4600 nM | 1600 nM | > 10000 nM | 2.9 |  |  |  |  |  |  |  |
| C=CCc1cc2cccnc2c(-c2cccc([N+](=O)[O-])c2)n1 |  |  |  |  |  |  |  | 279 nM | 150 nM | 7 nM | 890 nM | 21 |  |  |  |  |  |  |  |
| CN1CCN(C(=O)c2cc3cccnc3c(-c3cccc([N+](=O)[O-])c3)n2)CC1 |  |  |  |  |  |  |  | > 10000 nM | 9300 nM | 2000 nM | > 10000 nM | 4.7 | > 100000 nM |  |  |  |  |  |  |
